Tests used:
Aminopeptidase N = biological target: T1, Aminopeptidase N (Plasmodium falciparum FcB1/Columbia, UniProt O96935); experiment: Inhibition of Plasmodium falciparum FcB1 M1 aminopeptidase
T1 sequence (O96935 whole entry): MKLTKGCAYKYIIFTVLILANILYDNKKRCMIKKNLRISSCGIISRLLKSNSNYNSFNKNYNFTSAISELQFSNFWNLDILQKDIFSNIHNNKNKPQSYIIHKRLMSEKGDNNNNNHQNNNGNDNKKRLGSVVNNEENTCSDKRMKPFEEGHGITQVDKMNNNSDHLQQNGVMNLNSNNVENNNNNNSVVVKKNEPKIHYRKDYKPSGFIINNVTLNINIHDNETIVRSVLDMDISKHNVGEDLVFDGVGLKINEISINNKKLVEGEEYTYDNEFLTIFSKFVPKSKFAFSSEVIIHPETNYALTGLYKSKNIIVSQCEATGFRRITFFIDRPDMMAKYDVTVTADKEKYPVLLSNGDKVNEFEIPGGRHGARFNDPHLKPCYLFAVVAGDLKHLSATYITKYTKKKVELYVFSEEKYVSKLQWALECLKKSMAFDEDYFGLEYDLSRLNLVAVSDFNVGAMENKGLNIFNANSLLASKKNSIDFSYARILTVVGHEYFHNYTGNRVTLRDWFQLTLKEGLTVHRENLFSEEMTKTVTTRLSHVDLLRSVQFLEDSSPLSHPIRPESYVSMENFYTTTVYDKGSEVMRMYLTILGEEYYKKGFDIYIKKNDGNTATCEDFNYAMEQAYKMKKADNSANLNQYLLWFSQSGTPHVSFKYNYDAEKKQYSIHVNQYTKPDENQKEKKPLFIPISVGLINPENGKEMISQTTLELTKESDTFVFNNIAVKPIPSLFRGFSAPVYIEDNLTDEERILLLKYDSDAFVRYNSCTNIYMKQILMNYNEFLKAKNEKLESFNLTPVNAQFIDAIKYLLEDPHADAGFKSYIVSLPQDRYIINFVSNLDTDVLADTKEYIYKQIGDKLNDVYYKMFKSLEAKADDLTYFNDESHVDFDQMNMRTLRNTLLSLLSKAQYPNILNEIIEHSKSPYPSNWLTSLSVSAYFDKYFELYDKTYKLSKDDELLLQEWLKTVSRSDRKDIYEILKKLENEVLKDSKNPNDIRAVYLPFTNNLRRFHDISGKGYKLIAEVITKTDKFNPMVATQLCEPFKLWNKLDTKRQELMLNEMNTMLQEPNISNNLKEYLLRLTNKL
Procedure, shortened: (§1)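 Native enzyme purified from P. falciparum FcB1, diluted 10-fold in 25 mM Tris-HCl pH 7.4. Preincubated with inhibitor for 10 min at room temperature, then Leu-pNA substrate added (0.3 mM stock, Km 0.099 mM). Kinetics followed at 405 nm at room temperature. Initial velocities normalized to a no-inhibitor control. Single-point screen at 10 µM; IC50 from velocity versus inhibitor concentration curves. Bestatin used as reference.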

[1] = biological target: T2, Aminopeptidase N (Plasmodium falciparum FcB1/Columbia) (UniProt O96935); experiment: Inhibition of Plasmodium falciparum FcB1 M1 aminopeptidase at 10 uM; procedure, shortened: as §1
T2 sequence (whole entry): T1 sequence (O96935 whole entry)

[2] = biological target: T3, Aminopeptidase N (Sus scrofa) (UniProt P15145); experiment: Inhibition of pig kidney microsomal APN at 10 uM
T3 sequence (whole entry): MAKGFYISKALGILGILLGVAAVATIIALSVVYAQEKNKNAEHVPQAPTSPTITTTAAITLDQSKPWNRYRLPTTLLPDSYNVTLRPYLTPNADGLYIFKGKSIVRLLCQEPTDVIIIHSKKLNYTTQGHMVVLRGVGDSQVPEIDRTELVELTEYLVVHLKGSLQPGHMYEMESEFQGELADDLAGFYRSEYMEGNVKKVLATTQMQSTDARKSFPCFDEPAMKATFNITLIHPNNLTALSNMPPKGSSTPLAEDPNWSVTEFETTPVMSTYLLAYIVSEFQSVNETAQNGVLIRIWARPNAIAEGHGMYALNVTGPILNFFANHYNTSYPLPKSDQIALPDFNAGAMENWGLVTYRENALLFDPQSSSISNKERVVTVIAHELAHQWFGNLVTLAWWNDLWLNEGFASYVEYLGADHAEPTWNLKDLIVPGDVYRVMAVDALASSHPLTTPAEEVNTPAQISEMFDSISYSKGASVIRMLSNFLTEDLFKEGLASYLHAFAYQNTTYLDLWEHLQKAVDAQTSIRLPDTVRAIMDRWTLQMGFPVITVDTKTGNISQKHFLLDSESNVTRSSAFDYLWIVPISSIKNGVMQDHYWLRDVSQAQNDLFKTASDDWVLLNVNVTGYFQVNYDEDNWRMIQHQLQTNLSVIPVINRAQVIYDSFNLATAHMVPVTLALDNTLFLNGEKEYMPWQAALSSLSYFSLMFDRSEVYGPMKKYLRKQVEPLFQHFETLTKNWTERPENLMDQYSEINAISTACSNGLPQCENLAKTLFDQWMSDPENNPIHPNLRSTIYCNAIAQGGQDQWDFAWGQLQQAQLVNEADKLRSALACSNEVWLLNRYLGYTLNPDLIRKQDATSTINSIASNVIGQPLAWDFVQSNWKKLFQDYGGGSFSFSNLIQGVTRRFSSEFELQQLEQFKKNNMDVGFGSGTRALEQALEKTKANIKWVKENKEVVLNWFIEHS
Procedure, shortened: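 Porcine kidney microsomal APN (ammonium sulfate suspension) diluted 600-fold in 25 mM Tris-HCl pH 7.4. Preincubated with inhibitor for 10 min at room temperature, then Leu-pNA added (0.3 mM stock). Hydrolysis followed at 405 nm at room temperature. Rates normalized to a no-inhibitor control. Single point at 10 µM; IC50 from concentration-velocity curves. Bestatin used as reference.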

| SMILES | IC50 (Aminopeptidase N) | inhibition [1] | inhibition [2] |
| --- | --- | --- | --- |
| CC(C)CC(C(=O)NO)C(=O)NC1CCCc2ccccc21 (stereo unspecified) | 109 nM | – | – |
| CC(C)CC(C(=O)NO)C(=O)N1CCC(Cc2ccccc2)CC1 (stereo unspecified) | 406 nM | 100% | 68% |
| CC(C)CC(C(=O)NO)C(=O)NCCCc1ccccc1 (stereo unspecified) | 790 nM | 98% | 95% |
| O=C(NO)C(Cc1ccccc1)C(=O)N1CCC(Cc2ccccc2)CC1 (stereo unspecified) | 206 nM | 92% | 34% |
| CC(C)CC(C(=O)NO)C(=O)NCCCCc1ccccc1 (stereo unspecified) | 1150 nM | 87% | 92% |
| O=C(NO)C(Cc1ccccc1)C(=O)NCCCc1ccccc1 (stereo unspecified) | 125 nM | 94% | 84% |
| O=C(NO)C(Cc1cccc(Oc2ccccc2)c1)C(=O)N1CCc2ccccc2C1 (stereo unspecified) | 966 nM | 100% | 84% |
| O=C(NO)C(Cc1cccc(Oc2ccccc2)c1)C(=O)NCCCCc1ccccc1 (stereo unspecified) | 225 nM | 96% | 84% |
| O=C(NO)C(Cc1cccc(Oc2ccccc2)c1)C(=O)NCCCc1ccccc1 (stereo unspecified) | 527 nM | 93% | 89% |
| CC(C)CC(C(=O)NO)C(=O)NCCc1ccccc1 (stereo unspecified) | 885 nM | 74% | 105% |
| CC(C)CC(C(=O)NO)C(=O)NCc1ccc(Cl)cc1 (stereo unspecified) | 904 nM | 90% | 99% |
| O=C(NO)C(Cc1ccccc1)C(=O)NCCc1ccccc1 (stereo unspecified) | 1010 nM | 82% | 70% |
| O=C(NO)C(Cc1cccc(Oc2ccccc2)c1)C(=O)NCc1ccc(C(F)(F)F)cc1 (stereo unspecified) | 231 nM | 102% | 84% |
| CC(C)CC(C(=O)NO)C(=O)NCc1cccc(Oc2ccccc2)c1 (stereo unspecified) | 45 nM | 88% | 96% |
| O=C(NO)C(Cc1ccccc1)C(=O)NCc1cccc(Oc2ccccc2)c1 (stereo unspecified) | 2510 nM | 87% | 83% |
| O=C(NO)C(Cc1ccccc1)C(=O)NCC(c1ccccc1)c1ccccc1 (stereo unspecified) | 5360 nM | – | – |
| O=C(NO)C(Cc1ccccc1)C(=O)N1CCN(Cc2ccccc2)CC1 (stereo unspecified) | 1760 nM | 75% | 21% |
| O=C(NO)C(Cc1ccccc1)C(=O)NCc1cccc2ccccc12 (stereo unspecified) | 107 nM | – | – |
| O=C(NO)C(Cc1cccc(Oc2ccccc2)c1)C(=O)N1CCN(Cc2ccc3c(c2)OCO3)CC1 (stereo unspecified) | – | 97% | 31% |
| O=C(NO)C(Cc1ccccc1)C(=O)N1CCN(Cc2ccc3c(c2)OCO3)CC1 (stereo unspecified) | – | 53% | 29% |
| O=C(NO)C(Cc1ccccc1)C(=O)N1CCN(c2ccccc2)CC1 (stereo unspecified) | – | 20% | 46% |
| NC(C(=O)NO)C(=O)N1CCN(Cc2ccc3c(c2)OCO3)CC1 (stereo unspecified) | – | -3% | 23% |
| O=C(CC(=O)NCCCc1ccccc1)NO | – | 2% | 15% |
| O=C(CC(=O)N1CCN(Cc2ccc3c(c2)OCO3)CC1)NO | – | 7% | 11% |
| O=C(NO)C(Cc1ccccc1)C(=O)N1CCC2(CC1)C(=O)NCN2c1ccccc1 (stereo unspecified) | – | 40% | 22% |
| NC(C(=O)NO)C(=O)N1CCC2(CC1)C(=O)NCN2c1ccccc1 (stereo unspecified) | – | -6% | 43% |

| SMILES | IC50 (Aminopeptidase N) | inhibition [1] | inhibition [2] |
| --- | --- | --- | --- |
| CN(Cc1ccccc1)C(=O)C(Cc1ccccc1)C(=O)NO (stereo unspecified) | – | 45% | 36% |
| Cc1ccccc1CNC(=O)CC(=O)NO | – | 32% | 17% |
| NC(C(=O)NO)C(=O)NCc1ccccc1 (stereo unspecified) | – | 10% | 77% |
| O=C(NO)C(Cc1cccc(Oc2ccccc2)c1)C(=O)NCCc1ccccn1 (stereo unspecified) | – | 67% | 85% |
| O=C(CC(=O)N1CCC2(CCNc3ccccc3O2)CC1)NO | – | -5% | 27% |
| O=C(NO)C(Cc1cccc(Oc2ccccc2)c1)C(=O)N(CCc1ccccc1)Cc1ccccc1 (stereo unspecified) | – | 38% | 67% |
| O=C(CC(=O)NCc1ccc(C(F)(F)F)cc1)NO | – | 1% | 40% |
| CC(C)CC(C(=O)NO)C(=O)NCCNc1cccc2ccccc12 (stereo unspecified) | – | 42% | 93% |
| O=C(NO)C(Cc1ccccc1)C(=O)N1CCN(C(c2ccccc2)c2ccccc2)CC1 (stereo unspecified) | – | 0% | 14% |
| O=C(NO)C(Cc1ccccc1)C(=O)N[C@H]1CCN(Cc2ccccc2)C1 (stereo partly specified) | – | 43% | 28% |
| CC(C)CC(C(=O)NO)C(=O)N1CCC2(CCNc3ccccc3O2)CC1 (stereo unspecified) | – | 16% | 21% |
| CN(Cc1ccccc1)C(=O)CC(=O)NO | – | -4% | 9% |
| CC(C)CC(C(=O)NO)C(=O)N1CCc2ccccc2C1 (stereo unspecified) | – | 74% | 90% |
| CC(C)CC(C(=O)NO)C(=O)N1CCN(C(c2ccccc2)c2ccccc2)CC1 (stereo unspecified) | – | -2% | 19% |
| O=C(CC(=O)N1CCC2(CC1)C(=O)NCN2c1ccccc1)NO | – | 5% | 19% |
| O=C(NO)C(Cc1cccc(Oc2ccccc2)c1)C(=O)N1CCN(C(c2ccccc2)c2ccccc2)CC1 (stereo unspecified) | – | -6% | 41% |
| O=C(NO)C(Cc1cccc(Oc2ccccc2)c1)C(=O)NC1Cc2ccccc2C1 (stereo unspecified) | – | 43% | 72% |
| CN(CCCNC(=O)C(Cc1ccccc1)C(=O)NO)c1ccccc1 (stereo unspecified) | – | 67% | 46% |
| NC(C(=O)NO)C(=O)N1CCN(C(c2ccccc2)c2ccccc2)CC1 (stereo unspecified) | – | -5% | 10% |
| O=C(NO)C(Cc1cccc(Oc2ccccc2)c1)C(=O)NCCNc1cccc2ccccc12 (stereo unspecified) | – | 66% | 78% |
| NC(C(=O)NO)C(=O)N1CCC(n2c(=O)[nH]c3ccccc32)CC1 (stereo unspecified) | – | 12% | 34% |
| CC(C)CC(C(=O)NO)C(=O)NC1CCN(Cc2ccccc2)CC1 (stereo unspecified) | – | 3% | 57% |
| Cc1ccccc1CNC(=O)C(N)C(=O)NO (stereo unspecified) | – | 9% | 23% |
| CN(Cc1ccccc1)C(=O)C(Cc1cccc(Oc2ccccc2)c1)C(=O)NO (stereo unspecified) | – | 86% | 89% |
| Cc1ccccc1CNC(=O)C(CC(C)C)C(=O)NO (stereo unspecified) | – | 88% | 98% |
| CN(CCCCc1ccccc1)C(=O)C(Cc1cccc(Oc2ccccc2)c1)C(=O)NO (stereo unspecified) | – | 80% | 95% |

Reference: ChEMBL document CHEMBL1142961, “Novel selective inhibitors of the zinc plasmodial aminopeptidase PfA-M1 as potential antimalarial agents” (J Med Chem, 2007)
